This is a sample that favours compounds with a hit; in the whole collection about 3.1% have one here.
hERG rescue: hERG rescue from dofetilide block, primary screen, cell-based, CHO-hERG, FluxOR thallium flux, dofetilide IC70. Voltage-gated inwardly rectifying potassium channel KCNH2 (Homo sapiens), Q12809. dofetilide IC70 present. activation (rescue from dofetilide block), less the hit threshold, % at 10 µM. 0.51% of 310,000 active. AID 1511, 2009;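 active means activation above the mean of controls blocked by dofetilide plus 5 SD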;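 further: thallium influx through hERG after potassium depolarization seen as dye fluorescence rise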
Target sequence (Q12809 whole entry, looked up): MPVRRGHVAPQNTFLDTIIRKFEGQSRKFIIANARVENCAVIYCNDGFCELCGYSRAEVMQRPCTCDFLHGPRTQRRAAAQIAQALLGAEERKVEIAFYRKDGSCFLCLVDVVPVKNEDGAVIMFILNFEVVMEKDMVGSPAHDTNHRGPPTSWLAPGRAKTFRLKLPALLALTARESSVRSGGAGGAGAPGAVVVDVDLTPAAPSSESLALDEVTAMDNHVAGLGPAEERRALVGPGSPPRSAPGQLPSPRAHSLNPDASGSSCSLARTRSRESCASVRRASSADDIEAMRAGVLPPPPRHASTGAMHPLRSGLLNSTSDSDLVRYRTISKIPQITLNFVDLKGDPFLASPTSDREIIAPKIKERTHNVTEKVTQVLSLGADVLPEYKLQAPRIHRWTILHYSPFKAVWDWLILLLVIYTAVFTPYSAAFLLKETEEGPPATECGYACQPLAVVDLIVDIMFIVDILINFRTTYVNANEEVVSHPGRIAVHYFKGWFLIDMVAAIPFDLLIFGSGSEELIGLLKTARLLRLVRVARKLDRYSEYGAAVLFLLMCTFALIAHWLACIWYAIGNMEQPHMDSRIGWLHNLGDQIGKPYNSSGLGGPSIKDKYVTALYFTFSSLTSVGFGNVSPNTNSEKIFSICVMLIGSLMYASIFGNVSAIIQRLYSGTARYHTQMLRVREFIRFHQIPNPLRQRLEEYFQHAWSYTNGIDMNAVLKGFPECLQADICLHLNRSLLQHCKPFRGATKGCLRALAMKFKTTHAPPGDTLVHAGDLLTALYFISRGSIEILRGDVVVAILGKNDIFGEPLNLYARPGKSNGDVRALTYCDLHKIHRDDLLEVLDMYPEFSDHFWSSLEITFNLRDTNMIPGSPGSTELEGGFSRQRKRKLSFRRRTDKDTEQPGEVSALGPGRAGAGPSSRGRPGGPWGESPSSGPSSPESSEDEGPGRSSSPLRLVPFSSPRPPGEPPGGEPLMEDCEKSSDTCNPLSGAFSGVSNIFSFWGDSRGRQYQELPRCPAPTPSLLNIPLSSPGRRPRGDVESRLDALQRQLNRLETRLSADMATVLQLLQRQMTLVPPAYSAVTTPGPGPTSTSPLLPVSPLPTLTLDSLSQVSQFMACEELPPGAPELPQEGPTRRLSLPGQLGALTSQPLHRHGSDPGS
KCNQ1 block: inhibitors of human KCNQ1 channel, primary screen, cell-based, thallium flux, high-throughput; B-score at 10 µM; AID 2642, 2010; CHO-K1 KCNQ1, FluxOR thallium flux fluorescence; hits give high values; 1.3% of 310,000 active;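 active means compounds whose thallium flux B-score, printed positive for inhibition, exceeds three library SD while starting fluorescence stays within three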;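 further: channel opened by potassium depolarization with thallium stimulus after 20 min compound exposure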
KCNK3 inh: human KCNK3 channel inhibitors, primary screen, CHO cells, FluxOR thallium flux, B-score. Potassium channel subfamily K member 3 (Homo sapiens), O14649. FluxOR fluorescence; hits give low values. B-score at 10 µM. 0.84% of 340,000 active. AID 602410, 2012;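 active means B-score under library mean minus 4 SD, starting fluorescence ratio at most library mean plus 5 SD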;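 further: more negative B-score means stronger inhibition of thallium flux through KCNK3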
KCNK9 inh: KCNK9 potassium channel inhibitors, primary screen, HEK293 cells, thallium flux; Potassium channel subfamily K member 9 (Homo sapiens), Q9NPC2; FluxOR thallium flux fluorescence; hits give low values; B-score at 10 µM; 1.2% of 310,000 active; AID 488922, 2010;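 active means ratio B-score over 3 SD below the library mean, with starting fluorescence within 5 SD of its mean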;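 further: negative B-score means less thallium flux so channel inhibition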
KCNQ1 act: potentiators or activators of KCNQ1 channel, primary screen, cell-based, thallium flux, high-throughput. CHO-K1 KCNQ1, thallium flux FluxOR fluorescence; hits give high values. B-score at 10 µM. 0.35% of 310,000 active. AID 2648, 2010;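 active means fluorescence ratio B-score, a plate-corrected score, at least three library SD, with initial intensity B-score within 5 SD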
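Assay system: CHO-K1 cells stably expressing KCNQ1; Medium: assay buffer with matched DMSO; Also added: K+/Tl+ depolarizing stimulus; Dosing: single dose; Timing: dye 90 min, compound 20 min, room temperature; Measured by: kinetic FluxOR thallium fluorescence, 10-s 1-Hz baseline, 110-s post-stimulus read; Read-out: peak-minus-minimum fluorescence over initial fluorescence, negative-control normalized, B-scored.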
KCNK9 block conf: KCNK9 potassium channel inhibitors, confirmation, HEK293 cells, thallium flux, duplicate | shares compounds with KCNK9 inh | 43% of 4,900 active | FluxOR thallium flux fluorescence | inhibition, % at 10 µM;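 active means thallium signal inhibited by more than 5 SD of the compound-free buffer control wells, on both duplicate plates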
Kir21 sel: mouse Kir2.1 channel inhibition, confirmation, selectivity assay for KCNK9 modulator project, cell-based, HEK293, thallium flux; shares compounds with KCNK9 inh; Kir2.1 cells, FluxOR thallium flux fluorescence; inhibition, % at 10 µM; 4% of 4,900 active;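 active means thallium signal drop more than 5 SD beyond the mean of the no-compound control wells, seen in both duplicate plates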;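 further: signal is fluorescence rise after thallium addition divided by baseline fluorescence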
KCNK9 uninduced: thallium flux in non-induced HEK293 cells, confirmation, counter-screen for KCNK9 inhibitor project, cell-based, second counter screen, non-induced KCNK9-HEK293. 40% of 4,900 active. FluxOR thallium flux. inhibition, % at 10 µM. shares compounds with KCNK9 inh;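 active means thallium signal drop beyond 5 SD of the untreated control mean, on both duplicate plates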
Large screens that a line does not name were inactive (follow-up assays come after a bar, where shown).

CC(C)(C)NC(=S)NC(=O)C12CCC3CC(CC(C3)C1)C2	none | KCNK9 block conf inactive | Kir21 sel inactive | KCNK9 uninduced inactive
COC(CN(C)C(=O)C1CCCN(S(=O)(=O)c2ccc3c(c2)oc(=O)n3C)C1)OC (centres undefined)	none
CCOc1ccc(Oc2ccc(NC(=O)CSc3nncn3C)cc2)cc1	none (no result: hERG rescue, KCNQ1 block, KCNK9 inh, KCNQ1 act)
O=C(CSc1nc(CCC2CCCC2)nc2ccccc12)NCc1ccc2c(c1)OCO2	KCNK9 inh -13 | KCNK9 block conf 47% | Kir21 sel inactive | KCNK9 uninduced inactive
O=C(OCCc1cc2ccccc2c(=O)o1)c1ccccc1C(F)(F)F	none (no result: hERG rescue, KCNQ1 block, KCNK9 inh, KCNQ1 act)
CCOC(=O)C(C)Sc1nc2c([nH]c3ccccc32)c(=O)n1C (centres undefined)	none
Cc1ccc(C(=O)Nc2cc(Cl)ccc2N2CCCCC2)s1	none
COc1ccccc1NC(=O)C(C)OC(=O)CCNS(=O)(=O)c1cccc(C(F)(F)F)c1 (centres undefined)	none (no result: hERG rescue, KCNQ1 block, KCNK9 inh, KCNQ1 act)
COc1ccc(/C=N/n2c(N)nc(-c3ccccc3)c2-c2ccccc2)cc1	none | KCNK9 block conf inactive | Kir21 sel inactive | KCNK9 uninduced inactive
C=CCOc1ccc(/C(O)=C2/C(=O)C(=O)N(CCCn3ccnc3)C2c2ccco2)cc1 (centres undefined)	none
CCCOc1ccc(-c2c(C(=O)N/N=C/c3ccc(C)cc3)nnn2-c2nonc2N)cc1	none
Cc1ccc(-c2nnn(CC(=O)N(Cc3ccco3)C(C(=O)NC(C)(C)C)c3cccs3)n2)o1 (centres undefined)	none
O=C(CSc1nc(Cc2ccccc2)nc2ccccc12)c1ccc2c(c1)OCCO2	KCNK9 inh -14 | KCNK9 block conf 57% | Kir21 sel inactive | KCNK9 uninduced 34%
CCCCOC(=O)c1ccc(N/C(=N\S(=O)(=O)c2ccccc2)c2ccccc2)cc1	KCNK9 inh -12 | KCNK9 block conf 52% | Kir21 sel inactive | KCNK9 uninduced 37%
COc1cc(/C=C2\C(=N)N3N=C(S(C)(=O)=O)SC3=NC2=O)ccc1OC(=O)c1cccs1	none
Cc1cccc(C(=O)NN2C(=O)C3C(c4ccccc4)C=CC(c4ccccc4)C3C2=O)c1 (centres undefined)	KCNK9 inh -12.9 | KCNK9 block conf 41.0% | Kir21 sel inactive | KCNK9 uninduced inactive
Cc1cccc(NC(=O)CSCC(=O)N(C)Cc2c(F)cccc2Cl)c1	none | KCNK9 block conf inactive | Kir21 sel inactive | KCNK9 uninduced inactive
CCn1c2ccccc2c2cc(NC(C)=O)ccc21	none
CC1=NOC(=O)/C1=C\c1ccc(-c2cccc(Cl)c2)o1	none | KCNK9 block conf inactive | Kir21 sel inactive | KCNK9 uninduced inactive
CCOc1ccccc1Oc1cn[nH]c1-c1ccc(O)cc1O	KCNK9 inh -10 | KCNK9 block conf 32% | Kir21 sel inactive | KCNK9 uninduced inactive
Cc1cccc(N2C(=O)CC(N3CCC(c4nc5ccccc5[nH]4)CC3)C2=O)c1 (centres undefined)	none

Source: PubChem BioAssay
